What was measured:
Human gammaherpesvirus 4 = experiment: Antiviral activity against EBV infected in human Akata cells by DNA hybridization assay; type: functional, organism-based; details: human gammaherpesvirus 4, Akata
Summary of the method: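 Under an NIAID agreement, testing was done at Southern Research Institute as part of a 21-virus panel. EBV activity was assessed in Akata cells by DNA hybridization, and EC50 values were derived.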

[1] = Selectivity index, ratio of cytotoxicity towards human Akata cells to EC50 for EBV infected in human Akata cells; type: toxicity, cell-based; details: read-out: Selectivity Index
[2] = test system: Human immunodeficiency virus 1; experiment: Antiviral activity against HIV-1 3B/H9 infected in human HOG.R5 cells transfected with HIV1 LTR-GFP assessed as inhibition of viral replication by fluorescence analysis; type: functional, organism-based; details: Human immunodeficiency virus 1, 3B
[3] = Cytotoxicity against human HOG.R5 cells infected with HIV-1 3B; type: cell-based
Summary of the method: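 Cytotoxicity was run in parallel with the anti-HIV assay, in the same GFP-reporter HOG·R5 line (HOS cells expressing CD4/CCR5). Cell-growth inhibition of the host cells was measured.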

[4] = test system: Human immunodeficiency virus 1; experiment: Antiviral activity against HIV-1 3B/H9 infected in human HOG.R5 cells transfected with HIV1 LTR-GFP assessed as inhibition of viral replication at 15.9 uM by fluorescence analysis; type: functional; details: Human immunodeficiency virus 1, 3B
[5] = test system: Human immunodeficiency virus 1; experiment: Antiviral activity against HIV-1 3B/H9 infected in human HOG.R5 cells transfected with HIV1 LTR-GFP assessed as inhibition of viral replication at 10 ug/ml by fluorescence analysis; type: functional; details: Human immunodeficiency virus 1, 3B

Row | SMILES | EC50 (Human gammaherpesvirus 4) | selectivity ratio [1] | IC50 [2] | CC50 [3] | inhibition at 15.9 µM [4] | inhibition at 10 µg/mL [5]
1 | O[C@]12CO[C@@H](c3ccc4c(c3)OCO4)[C@@]1(O)CO[C@@H]2c1ccc2c(c1)OCO2 | 67 µM | 1.2 |  |  |  | 
2 | COc1cc(OC)c(C(=O)/C=C/c2ccc(O)cc2)c(OC)c1 | 15 µM | 3.5 | < 15.2 µM | 24.4 µM | 77% | 
3 | C=Cc1c(C)c2cc3nc(c4c5[nH]c(cc6nc(cc1[nH]2)C(C)=C6CC)c(C)c5C(=O)[C@@H]4C(=O)OC)[C@@H](CCC(=O)O)[C@@H]3C [PHEOPHORBIDE A] |  |  |  |  |  | 80%

Source: ChEMBL document CHEMBL3120086, “Bioactive compounds from Vitex leptobotrys” (J Nat Prod, 2014)
